Test results taken from ChEMBL document CHEMBL3526072 (Drug Metab Dispos, 2011).

What was measured:
Rattus norvegicus [1] = assay: Ratio of compound AUC to verapamil AUC in streptozotocin-induced diabetes mellitus model of Sprague-Dawley rat treated with 10 mg/kg, po of verapamil; type: ADME, organism-based; parameters: dose 10 mg/kg, route oral; settings: in vivo
Rattus norvegicus [2] = assay: Ratio of compound AUC to verapamil AUC in Sprague-Dawley rat treated with 10 mg/kg, po of verapamil; type: ADME, organism-based; parameters: dose 10 mg/kg, route oral; settings: in vivo
[3] = Cmax in streptozotocin-induced diabetes mellitus model of Sprague-Dawley rat portal vein plasma at 10 mg/kg, po; type: ADME, organism-based; parameters: dose 10 mg/kg, route oral
[4] = AUC (0 to 90 mins) in streptozotocin-induced diabetes mellitus model of Sprague-Dawley rat portal vein plasma at 10 mg/kg, po; type: ADME, organism-based; parameters: time < 1.5 hr, dose 10 mg/kg, route oral
[5] = Tmax in streptozotocin-induced diabetes mellitus model of Sprague-Dawley rat portal vein plasma at 10 mg/kg, po; type: ADME, organism-based; parameters: dose 10 mg/kg, route oral
[6] = Cmax in Sprague-Dawley rat portal vein plasma at 10 mg/kg, po; type: ADME, organism-based; parameters: dose 10 mg/kg, route oral
[7] = AUC (0 to 90 mins) in Sprague-Dawley rat portal vein plasma at 10 mg/kg, po; type: ADME, organism-based; parameters: time < 1.5 hr, dose 10 mg/kg, route oral
[8] = Tmax in Sprague-Dawley rat portal vein plasma at 10 mg/kg, po; type: ADME, organism-based; parameters: dose 10 mg/kg, route oral
[9] = Tmax in Sprague-Dawley rat at 10 mg/kg, po; type: ADME, organism-based; parameters: dose 10 mg/kg, route oral; settings: in vivo
Liver [10] = assay: Increase of CYP3A1 level in streptozotocin-induced diabetes mellitus model of Sprague-Dawley rat liver by Western blot analysis relative to wild type rat; type: ADME, tissue-based
Summary of the method: (§1)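 Rats from the STZ 65 mg/kg i.p. protocol versus citrate-treated age-matched controls, day 35. Hepatic microsomes or duodenal and jejunal homogenates (20 µg protein) run on 10% SDS-PAGE and probed with mouse anti-rat CYP3A1 monoclonal and rabbit anti-rat CYP3A2 polyclonal antibodies; band densitometry expressed relative to controls; mean ± S.D., four rats.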

Liver [11] = assay: Increase of CYP3A2 level in streptozotocin-induced diabetes mellitus model of Sprague-Dawley rat liver by Western blot analysis relative to wild type rat; type: ADME, tissue-based; summary of the method: as §1
Intestine [12] = assay: Decrease of CYP3A1 level in streptozotocin-induced diabetes mellitus model of Sprague-Dawley rat intestine by Western blot analysis; type: ADME; summary of the method: as §1
Intestine [13] = assay: Decrease of CYP3A2 level in streptozotocin-induced diabetes mellitus model of Sprague-Dawley rat intestine by Western blot analysis; type: ADME; summary of the method: as §1
[14] = Tmax in streptozotocin-induced diabetes mellitus model of Sprague-Dawley rat at 10 mg/kg, po; type: ADME, organism-based; parameters: dose 10 mg/kg, route oral; settings: in vivo

| Ratio AUC (Rattus norvegicus [1]) | Ratio AUC (Rattus norvegicus [2]) | Cmax [3] | AUC(0-t) at 1.5 h [4] | Tmax [5] | Cmax [6] | AUC(0-t) at 1.5 h [7] | Tmax [8] | Tmax [9] | Activity (Liver [10]) | Activity (Liver [11]) | Tmax [14] | SMILES | Activity (Intestine [12]) | Activity (Intestine [13]) |
| --- | --- | --- | --- | --- | --- | --- | --- | --- | --- | --- | --- | --- | --- | --- |
| 0.43 | 0.69 |  |  |  |  |  |  |  |  |  |  | COc1ccc(CCNCCCC(C#N)(c2ccc(OC)c(OC)c2)C(C)C)cc1OC.Cl (centres undefined) |  |  |
|  |  | 5830 ng/mL | 7030 ng·h/mL | 30 min | 1440 ng/mL | 1460 ng·h/mL | 37.5 min | 34 min | 50% | 151% | 21.7 min | COc1ccc(CCN(C)CCCC(C#N)(c2ccc(OC)c(OC)c2)C(C)C)cc1OC (centres undefined) | Toxic | Toxic |
